From paper PMC7337098 (Cell reports, 2020)
Where a name gives a salt, the structure may show the parent alone. Read-outs that look alike come from different tables or passages of the source.

Assays:
[1] = tested on: P2XR in cerebellar granule cells; type: cell-based, mouse; conditions: TNP-ATP 10 μM co-applied with ATP; untreated 23.55 ± 6.96 pA; n = 3
[2] = tested on: P2XRs in DRG neurons; test: Whole-cell recording of ATP-evoked currents, primary DRG neurons from WT mice; type: cell-based; conditions: Mus musculus, DRG neuron, read-out: ATP EC50
[3] = biological target: T1, P2X3R (Homo sapiens, UniProt P56373); type: cell-based
T1 sequence (P56373 1-397): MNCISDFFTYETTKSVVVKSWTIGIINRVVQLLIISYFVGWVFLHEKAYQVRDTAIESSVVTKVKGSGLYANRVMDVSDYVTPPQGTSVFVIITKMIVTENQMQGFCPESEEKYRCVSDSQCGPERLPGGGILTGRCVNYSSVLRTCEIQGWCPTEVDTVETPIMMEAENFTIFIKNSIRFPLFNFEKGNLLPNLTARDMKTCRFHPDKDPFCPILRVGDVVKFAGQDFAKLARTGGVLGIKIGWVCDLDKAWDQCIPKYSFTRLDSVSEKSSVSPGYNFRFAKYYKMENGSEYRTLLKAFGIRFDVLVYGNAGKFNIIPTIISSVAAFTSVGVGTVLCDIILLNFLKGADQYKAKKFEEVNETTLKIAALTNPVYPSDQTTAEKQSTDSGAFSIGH

[4] = tested on: WT mice; test: ATP-evoked freezing behavior after hind paw injection; type: in vivo, mouse; conditions: 3 μmol ATP into hind paw, 4 min after injection, saline 6.7 ± 3.2 s
[5] = biological target: T1, P2X3R; test: Calcium FLIPR ATP dose response, P2X3R-stable HEK cells transfected with pcDNA3; type: cell-based
[6] = tested on: endogenous P2 receptors in HEK cells; test: Calcium FLIPR response of HEK cells; type: cell-based, human; conditions: untransfected (Mock) HEK cells
[7] = biological target: T2, P2X3R with TMEM163 (Homo sapiens, UniProt P56373); test: Calcium FLIPR ATP dose response, P2X3R-stable HEK cells transfected with TMEM163; type: cell-based
T2 sequence (P56373 1-397): T1 sequence (P56373 1-397)
T2 sequence (Q8TC26 1-289 partner): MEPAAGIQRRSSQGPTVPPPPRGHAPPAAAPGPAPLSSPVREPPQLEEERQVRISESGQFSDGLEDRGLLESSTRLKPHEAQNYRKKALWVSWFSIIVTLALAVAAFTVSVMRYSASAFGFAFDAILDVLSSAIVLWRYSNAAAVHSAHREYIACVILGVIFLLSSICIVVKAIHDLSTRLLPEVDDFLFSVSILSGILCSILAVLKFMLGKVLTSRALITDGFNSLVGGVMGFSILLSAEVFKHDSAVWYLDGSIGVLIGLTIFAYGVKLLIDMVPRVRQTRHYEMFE

[8] = tested on: P2XRs in TMEM163 KO DRG neurons; type: cell-based; conditions: Mus musculus, DRG neuron, read-out: ATP EC50
[9] = biological target: T2, P2X3R with TMEM163; type: cell-based
[10] = biological target: T1, P2X3R; type: cell-based; conditions: 100 μM ATP, outside-out patch
[11] = biological target: T2, P2X3R with TMEM163; type: cell-based; conditions: 100 μM ATP, outside-out patch
[12] = biological target: T3, P2X4R with TMEM163 (Homo sapiens, UniProt Q99571); type: cell-based; conditions: 10 μM ivermectin pre-applied 10 s, ATP 1.3 μM, n = 7
T3 sequence (Q99571 1-388): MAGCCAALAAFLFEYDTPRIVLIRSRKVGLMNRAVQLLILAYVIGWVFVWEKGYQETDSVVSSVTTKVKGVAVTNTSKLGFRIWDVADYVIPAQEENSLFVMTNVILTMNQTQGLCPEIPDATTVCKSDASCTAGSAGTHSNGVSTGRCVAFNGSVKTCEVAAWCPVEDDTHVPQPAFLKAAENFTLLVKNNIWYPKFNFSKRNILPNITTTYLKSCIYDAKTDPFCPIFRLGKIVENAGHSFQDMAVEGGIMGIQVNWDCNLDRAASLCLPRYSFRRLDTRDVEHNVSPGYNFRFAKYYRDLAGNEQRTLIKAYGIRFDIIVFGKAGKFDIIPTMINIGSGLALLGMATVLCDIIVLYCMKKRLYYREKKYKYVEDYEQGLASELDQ
Outline: (§1)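 Xenopus oocytes (surgically harvested, collagenase-treated) co-injected with 25 pg P2X4R cRNA plus 2 ng TMEM163 cRNA, or 2 ng Neto2 cRNA as the control. TEVC at Vh −30 mV, room temperature, in 90 mM NaCl, 1 mM KCl, 2 mM CaCl2, 10 mM HEPES pH 7.4. […] Mean ± SEM; Student's t test.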

[13] = biological target: T4, P2X4R (Homo sapiens, UniProt Q99571); type: cell-based; conditions: P2X4R alone; 10 μM ivermectin pre-applied 10 s; ATP 1.3 μM; n = 7
T4 sequence (Q99571 1-388): T3 sequence (Q99571 1-388)
Outline: as §1

[14] = tested on: P2X3R and P2X2R; test: Calcium FLIPR assay, HEK cells stably expressing both P2X3R and P2X2R; type: cell-based, human; conditions: read-out: α,β-MeATP EC50, HEK cell lines stably expressing both P2X3R and P2X2R

With Nc1ncnc2c1ncn2[C@@H]1O[C@H](COP(=O)(O)OP(=O)(O)OP(=O)(O)O)[C@H]2OC3(O[C@H]21)C([N+](=O)[O-])=CC(=[N+]([O-])[O-])C=C3[N+](=O)[O-] (some centres unmarked) [TNP-ATP, TNP-ATP triethylammonium salt] the ATP-evoked current [1] was 0.53 ± 0.25 pA.

Work on Nc1ncnc2c1ncn2[C@@H]1O[C@H](COP(=O)([O-])OP(=O)([O-])OP(=O)([O-])[O-])[C@@H](O)[C@H]1O.[Mg+2].[Mg+2] [ATP, Adenosine 5′-triphosphate magnesium salt] yielded an EC50 [2] of 5.92 ± 1.17 µM, an EC50 [3] of 1.3 ± 0.23 µM and a Hill coefficient ([3]; P2X3R, ATP TEVC dose response) of 1.04 ± 0.14. For the same compound, the “mean cumulative duration of freezing behaviors” value [4] was 74 ± 7.1 s, the Hill coefficient [5] was 0.99 ± 0.03 and the “ATP concentrations at which HEK cells (Mock) responded” value [6] was “above 1 μM”. For the same compound, the EC50 [7] was 1.27 ± 0.11 µM, the Hill coefficient ([7]; P2X3R with TMEM163, ATP calcium FLIPR dose response) was 0.73 ± 0.04 and the EC50 [8] was 31 ± 15.1 µM. The EC50 ([9]; ATP EC50, 25 pg P2X3R with 2 ng TMEM163, TEVC, 20-min interval) was 0.261 ± 0.0272 µM, the Hill coefficient ([9]; P2X3R with TMEM163, ATP TEVC dose response) was 0.98 ± 0.15 and the “mean rise time of ATP-evoked currents” value [10] was 0.43 ± 0.042 ms. For the same compound, the “mean rise time of ATP-evoked currents” value [11] was 0.50 ± 0.061 ms.

With ivermectin the “potentiation of ATP-evoked currents (ratio with and without ivermectin)” value [12] was 1.9 ± 0.2 times and the “potentiation of ATP-evoked currents (ratio with and without ivermectin)” value [13] was 3.7 ± 0.5 times.

With Nc1ncnc2c1ncn2[C@@H]1O[C@H](COP(=O)(O)CP(=O)(O)OP(=O)(O)O)[C@@H](O)[C@H]1O [α,β-MeATP, α, β-Methyleneadenosine 5′-triphosphate lithium salt] the EC50 [14] was 0.656 ± 0.0887 µM.
